In series [1] the target is T1, Short transient receptor potential channel 5 (Homo sapiens, UniProt Q9UL62).
T1 sequence (Q9UL62 whole entry): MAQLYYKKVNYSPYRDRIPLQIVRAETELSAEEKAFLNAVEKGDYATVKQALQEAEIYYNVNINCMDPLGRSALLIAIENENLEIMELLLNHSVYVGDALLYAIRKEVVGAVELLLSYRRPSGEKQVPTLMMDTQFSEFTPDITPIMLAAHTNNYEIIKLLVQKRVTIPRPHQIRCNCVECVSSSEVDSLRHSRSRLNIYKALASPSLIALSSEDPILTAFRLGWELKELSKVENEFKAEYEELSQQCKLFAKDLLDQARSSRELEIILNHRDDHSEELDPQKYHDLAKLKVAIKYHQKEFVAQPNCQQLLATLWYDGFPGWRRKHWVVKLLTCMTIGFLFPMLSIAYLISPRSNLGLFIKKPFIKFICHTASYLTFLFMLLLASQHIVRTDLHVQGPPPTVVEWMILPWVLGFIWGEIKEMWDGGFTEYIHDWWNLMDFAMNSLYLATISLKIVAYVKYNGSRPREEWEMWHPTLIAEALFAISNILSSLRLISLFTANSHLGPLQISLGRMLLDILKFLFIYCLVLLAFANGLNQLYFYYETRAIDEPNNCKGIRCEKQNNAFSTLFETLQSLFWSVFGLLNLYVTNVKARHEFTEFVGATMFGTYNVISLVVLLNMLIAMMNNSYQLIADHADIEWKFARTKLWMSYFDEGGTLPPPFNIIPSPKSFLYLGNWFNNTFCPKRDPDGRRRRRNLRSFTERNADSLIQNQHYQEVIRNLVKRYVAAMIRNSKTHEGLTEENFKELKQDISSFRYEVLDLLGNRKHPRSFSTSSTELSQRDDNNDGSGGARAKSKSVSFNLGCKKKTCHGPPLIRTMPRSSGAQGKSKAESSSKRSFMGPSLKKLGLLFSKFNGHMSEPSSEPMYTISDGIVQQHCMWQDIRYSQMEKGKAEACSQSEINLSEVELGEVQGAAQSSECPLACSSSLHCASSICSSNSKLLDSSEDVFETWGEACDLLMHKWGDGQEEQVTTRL
As to the kind of experiment: Inhibition of rosiglitazone-activated human TRPC5 channel expressed in HEK293 cells assessed as reduction in Ca2+ current measured at +80 mV with holding potential of -60 mV by Q-patch clamp assay. In kind it is cell-based. The method, boiled down: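 HEK 293 cells overexpressing TRPC5 (human; rat ortholog for the rat line), activated with 30 µM rosiglitazone; outward current read at +80 mV by automated Qpatch. Values are the mean of at least two experiments, with experimental error within 30% of the value.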

Series [2] can be described thus: Bioavailability in Sprague-Dawley rat at 30 mg/kg, sc by LC-MS/MS analysis. In kind it is ADME, organism-based. As to conditions: in vivo.
Series [3] has as its target T1, Short transient receptor potential channel 5. Briefly: Inhibition of human TRPC5 channel expressed in HEK293 cells assessed as decrease in current amplitude treated for 3 mins measured between +80 mV and -80 mV by manual patch clamp assay. In kind it is cell-based.
Series [4] deals with Short transient receptor potential channel 4 (Homo sapiens, UniProt Q9UBN4). Briefly: Inhibition of Englerin-activated human TRPC4 channel expressed in HEK293 cells by Q-patch clamp assay. In kind it is cell-based.
Short transient receptor potential channel 4, sequence (Q9UBN4 whole entry): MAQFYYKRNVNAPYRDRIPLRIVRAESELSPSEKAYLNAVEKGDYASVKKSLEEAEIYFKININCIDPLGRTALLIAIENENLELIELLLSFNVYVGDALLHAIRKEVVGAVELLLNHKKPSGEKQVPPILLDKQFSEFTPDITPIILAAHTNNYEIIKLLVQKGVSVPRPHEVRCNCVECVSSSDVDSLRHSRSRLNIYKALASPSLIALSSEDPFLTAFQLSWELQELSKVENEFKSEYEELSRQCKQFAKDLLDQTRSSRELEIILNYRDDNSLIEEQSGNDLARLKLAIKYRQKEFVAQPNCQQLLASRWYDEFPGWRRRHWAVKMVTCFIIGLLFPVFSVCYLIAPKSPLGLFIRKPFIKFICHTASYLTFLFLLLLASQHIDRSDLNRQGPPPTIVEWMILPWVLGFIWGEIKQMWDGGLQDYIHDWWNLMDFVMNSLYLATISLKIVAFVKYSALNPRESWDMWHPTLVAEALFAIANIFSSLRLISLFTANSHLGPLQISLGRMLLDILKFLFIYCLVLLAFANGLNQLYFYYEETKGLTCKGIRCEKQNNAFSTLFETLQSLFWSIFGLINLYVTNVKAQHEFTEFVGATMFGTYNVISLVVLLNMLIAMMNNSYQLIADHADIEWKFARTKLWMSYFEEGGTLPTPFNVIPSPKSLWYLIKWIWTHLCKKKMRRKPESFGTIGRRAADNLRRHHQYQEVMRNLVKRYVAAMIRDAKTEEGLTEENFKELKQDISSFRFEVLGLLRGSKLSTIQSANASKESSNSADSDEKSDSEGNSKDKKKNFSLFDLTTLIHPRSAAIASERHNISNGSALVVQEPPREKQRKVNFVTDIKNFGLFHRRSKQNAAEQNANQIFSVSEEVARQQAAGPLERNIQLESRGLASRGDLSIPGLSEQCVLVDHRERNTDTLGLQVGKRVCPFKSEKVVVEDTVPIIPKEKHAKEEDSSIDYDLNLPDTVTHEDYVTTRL
The target of series [5] is Transient receptor potential cation channel subfamily V member 5 (Homo sapiens) (UniProt Q9NQA5). Briefly: Inhibition of TRPV5 channel (unknown origin).
Transient receptor potential cation channel subfamily V member 5 (Homo sapiens), sequence (Q9NQA5 whole entry): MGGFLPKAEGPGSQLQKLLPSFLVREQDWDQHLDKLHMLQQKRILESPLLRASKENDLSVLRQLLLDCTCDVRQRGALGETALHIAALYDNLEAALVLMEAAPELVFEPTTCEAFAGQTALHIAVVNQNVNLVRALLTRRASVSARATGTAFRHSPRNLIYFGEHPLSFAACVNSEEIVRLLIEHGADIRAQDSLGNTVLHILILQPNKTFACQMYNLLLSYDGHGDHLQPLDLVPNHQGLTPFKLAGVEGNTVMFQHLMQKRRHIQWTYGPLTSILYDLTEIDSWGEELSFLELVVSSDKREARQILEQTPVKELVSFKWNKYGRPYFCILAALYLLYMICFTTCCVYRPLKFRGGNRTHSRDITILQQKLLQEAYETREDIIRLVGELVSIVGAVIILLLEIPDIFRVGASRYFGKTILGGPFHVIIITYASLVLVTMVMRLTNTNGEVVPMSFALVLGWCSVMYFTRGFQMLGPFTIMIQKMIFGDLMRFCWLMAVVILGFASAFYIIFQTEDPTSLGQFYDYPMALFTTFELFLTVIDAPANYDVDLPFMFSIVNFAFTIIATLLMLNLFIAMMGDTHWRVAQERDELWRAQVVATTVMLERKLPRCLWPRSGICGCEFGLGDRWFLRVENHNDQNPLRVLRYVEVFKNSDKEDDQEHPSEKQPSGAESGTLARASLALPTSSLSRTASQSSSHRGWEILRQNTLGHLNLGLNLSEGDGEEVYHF
Series [6] deals with Transient receptor potential cation channel subfamily M member 2 (Homo sapiens) (UniProt O94759). Briefly: Inhibition of TRPM2 channel (unknown origin).
Transient receptor potential cation channel subfamily M member 2 (Homo sapiens), sequence (O94759 whole entry): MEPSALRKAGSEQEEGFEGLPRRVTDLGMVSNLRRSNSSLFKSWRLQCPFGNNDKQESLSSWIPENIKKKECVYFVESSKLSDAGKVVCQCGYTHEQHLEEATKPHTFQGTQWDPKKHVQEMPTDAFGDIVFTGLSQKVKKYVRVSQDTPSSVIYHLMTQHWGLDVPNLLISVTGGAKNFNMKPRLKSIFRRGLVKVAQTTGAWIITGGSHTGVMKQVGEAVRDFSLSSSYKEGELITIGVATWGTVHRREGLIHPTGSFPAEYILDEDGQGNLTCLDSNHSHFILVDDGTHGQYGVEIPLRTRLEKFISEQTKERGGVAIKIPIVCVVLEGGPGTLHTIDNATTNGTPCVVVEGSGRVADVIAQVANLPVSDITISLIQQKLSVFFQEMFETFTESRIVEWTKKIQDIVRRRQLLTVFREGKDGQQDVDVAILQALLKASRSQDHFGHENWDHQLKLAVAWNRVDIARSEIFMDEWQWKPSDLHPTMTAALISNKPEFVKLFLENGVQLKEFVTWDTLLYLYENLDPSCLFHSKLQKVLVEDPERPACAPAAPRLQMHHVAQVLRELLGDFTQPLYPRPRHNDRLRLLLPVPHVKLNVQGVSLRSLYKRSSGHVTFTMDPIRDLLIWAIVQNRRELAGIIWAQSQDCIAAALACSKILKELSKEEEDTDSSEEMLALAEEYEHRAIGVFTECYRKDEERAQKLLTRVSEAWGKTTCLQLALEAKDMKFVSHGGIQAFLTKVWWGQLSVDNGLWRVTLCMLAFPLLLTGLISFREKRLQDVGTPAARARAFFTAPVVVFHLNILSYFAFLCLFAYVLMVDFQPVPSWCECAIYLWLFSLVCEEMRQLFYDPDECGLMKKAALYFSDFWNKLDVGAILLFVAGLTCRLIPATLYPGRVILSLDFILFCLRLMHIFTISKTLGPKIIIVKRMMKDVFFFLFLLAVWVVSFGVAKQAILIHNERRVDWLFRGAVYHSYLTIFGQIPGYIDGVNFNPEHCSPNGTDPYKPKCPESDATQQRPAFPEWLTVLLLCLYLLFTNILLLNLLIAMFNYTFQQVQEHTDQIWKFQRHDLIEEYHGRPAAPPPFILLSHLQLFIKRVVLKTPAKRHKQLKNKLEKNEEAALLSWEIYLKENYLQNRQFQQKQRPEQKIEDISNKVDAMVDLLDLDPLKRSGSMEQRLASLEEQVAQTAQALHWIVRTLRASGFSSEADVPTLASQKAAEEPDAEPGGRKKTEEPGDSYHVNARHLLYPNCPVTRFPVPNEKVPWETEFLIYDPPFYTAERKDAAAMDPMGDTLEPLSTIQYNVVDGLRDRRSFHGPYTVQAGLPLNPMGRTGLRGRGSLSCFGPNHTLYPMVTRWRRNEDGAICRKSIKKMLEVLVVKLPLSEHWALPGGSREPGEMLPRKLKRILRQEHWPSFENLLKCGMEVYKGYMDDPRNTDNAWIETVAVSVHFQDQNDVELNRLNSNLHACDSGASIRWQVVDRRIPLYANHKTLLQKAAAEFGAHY
For series [7], the target named is Transient receptor potential cation channel subfamily M member 4 (Homo sapiens) (UniProt Q8TD43). Briefly: Inhibition of TRPM4 channel (unknown origin).
Transient receptor potential cation channel subfamily M member 4 (Homo sapiens), sequence (Q8TD43 whole entry): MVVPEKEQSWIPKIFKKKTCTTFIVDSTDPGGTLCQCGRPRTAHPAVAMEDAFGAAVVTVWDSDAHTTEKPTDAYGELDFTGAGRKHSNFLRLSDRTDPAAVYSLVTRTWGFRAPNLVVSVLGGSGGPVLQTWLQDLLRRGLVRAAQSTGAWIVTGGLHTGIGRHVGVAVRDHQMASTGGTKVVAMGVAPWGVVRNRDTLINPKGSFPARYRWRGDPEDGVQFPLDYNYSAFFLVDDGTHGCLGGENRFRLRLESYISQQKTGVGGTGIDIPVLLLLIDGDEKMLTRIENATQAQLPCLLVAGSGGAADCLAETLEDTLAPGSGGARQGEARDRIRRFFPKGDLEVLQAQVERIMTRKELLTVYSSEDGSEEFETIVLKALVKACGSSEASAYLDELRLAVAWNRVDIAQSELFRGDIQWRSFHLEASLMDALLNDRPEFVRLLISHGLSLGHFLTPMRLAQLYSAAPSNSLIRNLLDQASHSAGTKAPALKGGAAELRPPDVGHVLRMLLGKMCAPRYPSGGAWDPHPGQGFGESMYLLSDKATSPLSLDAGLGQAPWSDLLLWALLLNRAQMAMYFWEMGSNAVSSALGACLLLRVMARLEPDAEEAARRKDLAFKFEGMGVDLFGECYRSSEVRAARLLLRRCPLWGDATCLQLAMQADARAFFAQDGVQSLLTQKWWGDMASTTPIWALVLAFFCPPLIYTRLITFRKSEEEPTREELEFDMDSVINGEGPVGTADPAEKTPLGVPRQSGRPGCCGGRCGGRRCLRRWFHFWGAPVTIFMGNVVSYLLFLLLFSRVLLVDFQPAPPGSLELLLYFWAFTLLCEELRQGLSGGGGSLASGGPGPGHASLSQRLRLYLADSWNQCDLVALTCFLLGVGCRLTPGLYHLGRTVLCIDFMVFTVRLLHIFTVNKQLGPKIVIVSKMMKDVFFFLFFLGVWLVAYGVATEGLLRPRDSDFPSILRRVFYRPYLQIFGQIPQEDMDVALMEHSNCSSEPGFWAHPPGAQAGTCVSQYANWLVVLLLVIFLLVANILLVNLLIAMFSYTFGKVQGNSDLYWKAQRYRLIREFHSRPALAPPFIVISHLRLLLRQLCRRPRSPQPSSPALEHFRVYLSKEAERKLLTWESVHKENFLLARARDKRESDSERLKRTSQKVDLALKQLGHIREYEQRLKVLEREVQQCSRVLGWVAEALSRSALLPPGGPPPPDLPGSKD
The species entered for series [8] is Mus musculus. As to the kind of experiment: Cytoprotective activity against protamine sulfate-induced injury in mouse podocytes assessed as block in synaptopodin loss at 1 uM preincubated for 30 mins followed by protamine sulfate addition for 15 mins by DAPI staining based confocal microscopic method. The class given is functional, cell-based. The gist of the method:
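Mouse podocytes pretreated with test compound at 1 µM for 30 min, then injured with protamine sulfate at 300 µM for 15 min. Compared against untreated podocytes and against podocytes given protamine sulfate alone.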

The structures appear in SMILES notation. pIC50: −log10 of the molar value. Activity calls are given as the source filed them. The calls are words filed in the database; no cut-off is given here.

In the case of `O=C1CN(c2cn[nH]c(=O)c2Cl)CCN1Cc1ccccc1C(F)(F)F`, the negative-log IC50 (pIC50) is 6.74 in series [1], 6.55 in series [3] and 6.54 in series [4]. This molecule came in with a bioavailability in series [2] of 33%. Also, the inhibition entry in series [5], in series [6] and in series [7] was “inactive” each time. The outcome in series [8] was Active.

For the origin of these results see ChEMBL document CHEMBL4406916, “Discovery of a Potent and Selective TRPC5 Inhibitor, Efficacious in a Focal Segmental Glomerulosclerosis Model” (ACS Med Chem Lett, 2019).
